The source of these data is ChEMBL document CHEMBL3259739, “Synthesis and structure-activity relationship of trisubstituted thiazoles as Cdc7 kinase inhibitors” (Eur J Med Chem, 2014).

In general, IC50 refers to the midpoint of a concentration-inhibition curve.

The structures appear in SMILES notation. Bounds are passed on as bounds.

The target of data set [1] is T1, CDC7/DBF4 (Cell division cycle 7-related protein kinase/Activator of S phase kinase) (Homo sapiens, UniProt O00311). In words: Inhibition of Cdc7/Dbf4 (unknown origin)-mediated phosphorylation of MCM2 by protein-A luminescent proximity homogenous assay. Format: protein-complex assay.
T1 sequence (Q9UBU7 whole entry): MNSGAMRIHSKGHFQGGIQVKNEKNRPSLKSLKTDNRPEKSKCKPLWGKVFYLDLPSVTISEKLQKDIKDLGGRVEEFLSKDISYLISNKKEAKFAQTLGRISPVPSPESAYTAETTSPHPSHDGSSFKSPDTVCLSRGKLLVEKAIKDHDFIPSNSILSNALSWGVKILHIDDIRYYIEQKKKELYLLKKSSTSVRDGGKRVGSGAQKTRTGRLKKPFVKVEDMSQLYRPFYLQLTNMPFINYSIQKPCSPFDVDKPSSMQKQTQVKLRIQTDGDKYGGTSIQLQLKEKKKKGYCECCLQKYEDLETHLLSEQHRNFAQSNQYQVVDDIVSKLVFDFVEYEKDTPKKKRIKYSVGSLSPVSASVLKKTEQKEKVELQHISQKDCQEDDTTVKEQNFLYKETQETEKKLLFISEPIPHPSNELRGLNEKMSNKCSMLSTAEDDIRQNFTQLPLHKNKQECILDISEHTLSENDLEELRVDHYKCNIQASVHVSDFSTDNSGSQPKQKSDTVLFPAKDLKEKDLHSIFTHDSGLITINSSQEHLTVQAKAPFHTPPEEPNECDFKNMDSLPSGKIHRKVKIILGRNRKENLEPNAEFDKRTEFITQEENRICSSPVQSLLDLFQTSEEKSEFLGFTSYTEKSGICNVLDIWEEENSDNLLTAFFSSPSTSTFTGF
T1 sequence (O00311 whole entry): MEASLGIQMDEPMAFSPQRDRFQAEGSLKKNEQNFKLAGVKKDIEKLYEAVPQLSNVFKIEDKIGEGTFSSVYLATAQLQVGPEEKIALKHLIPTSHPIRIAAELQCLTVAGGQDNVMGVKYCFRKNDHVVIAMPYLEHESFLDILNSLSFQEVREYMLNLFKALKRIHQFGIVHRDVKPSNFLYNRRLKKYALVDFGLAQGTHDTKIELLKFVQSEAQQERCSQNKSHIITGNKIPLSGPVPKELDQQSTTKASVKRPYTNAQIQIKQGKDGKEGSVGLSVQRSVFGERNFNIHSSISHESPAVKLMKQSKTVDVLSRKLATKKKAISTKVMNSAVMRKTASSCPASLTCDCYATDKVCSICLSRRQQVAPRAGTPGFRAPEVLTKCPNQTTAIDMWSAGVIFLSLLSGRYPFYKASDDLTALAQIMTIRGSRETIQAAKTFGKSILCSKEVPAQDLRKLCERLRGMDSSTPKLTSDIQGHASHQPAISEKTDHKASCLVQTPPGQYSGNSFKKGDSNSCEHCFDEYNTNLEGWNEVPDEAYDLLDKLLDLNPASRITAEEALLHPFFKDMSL
Data set [2] addresses Cyclin-dependent kinase 2/cyclin E1 (Homo sapiens, UniProt P24941). The data set can be described thus: Inhibition of CDK2/Cyclin-E (unknown origin) using maltose binding protein as substrate by HTRF assay. The class given is protein-complex assay. Background: TR-FRET usually uses a lanthanide donor and a delayed reading to cut background.
Data set [3] concerns the target T1, CDC7/DBF4 (Cell division cycle 7-related protein kinase/Activator of S phase kinase). The data set can be described thus: Inhibition of Cdc7/Dbf4 in human HCT116 cells assessed as reduction of MCM2 phosphorylation after 14 hrs. Format: cell-based, HCT-116. An outline of the steps:
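HCT-116 cells were exposed to inhibitor across a 22-point dose response for 14 h. They were then immunostained for phospho-serine MCM2 using an Alexa Fluor 488 secondary, with a Hoechst nuclear counterstain. The percentage of cells with phospho-MCM2 signal above a threshold was scored by high-content imaging, and IC50 values were derived from that.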

The nature of data set [4]: Intrinsic clearance in human liver microsomes at 1 uM after 30 mins by reverse phase HPLC analysis in presence of NADPH. Particulars: read-out: CLH. The class given is ADME. In a few lines: (§1)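 Reactions were stopped with MeCN after 0 or 30 min. Samples were analysed by reverse-phase HPLC–tandem MS to give intrinsic clearance (µl/min/mg).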
On the technique in general: Liver microsomes are vesicles of endoplasmic reticulum, rich in cytochrome P450 enzymes.

A short description of data set [5]: Intrinsic clearance in rat liver microsomes at 1 uM after 30 mins by reverse phase HPLC analysis in presence of NADPH. Format: ADME. As to conditions: read-out: CLH. An outline of the steps:
as §1

Data set [6] deals with CDC7/DBF4 (Cell division cycle 7-related protein kinase/Activator of S phase kinase) (Homo sapiens) (UniProt Q9UBU7+O00311). The data set can be described thus: Ratio of IC50 for Cdc7/Dbf4 in human HCT116 cells to IC50 for Cdc7/Dbf4 (unknown origin). Format: cell-based. Particulars: HCT-116.
Sequence of CDC7/DBF4 (Cell division cycle 7-related protein kinase/Activator of S phase kinase) (Homo sapiens) (O00311 whole entry, looked up): as the sequence (O00311 whole entry) above
Sequence of CDC7/DBF4 (Cell division cycle 7-related protein kinase/Activator of S phase kinase) (Homo sapiens) (Q9UBU7 whole entry, looked up): as the sequence (Q9UBU7 whole entry) above
Data set [7] is filed under the species Homo sapiens. The data set can be described thus: Selectivity ratio of IC50 for CDK2/Cyclin-E (unknown origin) to IC50 for Cdc7/Dbf4 (unknown origin).

Consider `CCOC(=O)c1sc(-c2ccnc(N)c2)nc1-c1ccccc1`, for which the values for the IC50 in data set [1] and in data set [2] were 19.9 µM and more than 125 µM, respectively.
The corresponding values for `CCOC(=O)c1sc(-c2cnccn2)nc1O` are 26.5 µM and more than 125 µM.
The corresponding values for `CCOC(=O)c1cnc(-c2ccncc2)s1` are 24 µM and more than 125 µM.
Take `NC(=O)c1sc(-c2ccncc2)nc1O`: the results for the IC50 in data set [1], in data set [2] and in data set [3] were 0.115 µM, more than 125 µM and more than 50 µM, respectively.
As to `CCOC(=O)c1sc(-c2ccnc(N)n2)nc1O`, the IC50 is 0.0415 µM in data set [1] and more than 125 µM in data set [2].
Turning to `CN(C)c1nc(-c2ccnc(N)n2)sc1C(N)=O`, the values for the concentration for half-maximal inhibition (IC50) in data set [1], in data set [2] and in data set [3] were 0.0205 µM, 18.2 µM and 1.87 µM, respectively. In addition, the results for the microsomal CLint at 1 µM in data set [4] and in data set [5] were 23 µL/min/mg and 26 µL/min/mg, respectively.
`CCOC(=O)c1sc(-c2ccccc2)nc1O`: the IC50 in data set [1] is 46.7 µM; in data set [2], more than 125 µM.
For `O=C(O)c1sc(-c2ccncc2)nc1O`, in that order: 6.13 µM and more than 125 µM.
Consider `NC(=O)c1sc(-c2ccncc2)nc1-c1ccccc1`, for which the 50% inhibitory concentration (IC50) in data set [1] stood at 0.101 µM; in data set [2], 34.2 µM; in data set [3] it was 23.6 µM. In addition, the Ratio IC50 in data set [6] is more than 100.
Regarding `O=C(NO)c1sc(-c2ccncc2)nc1-c1ccccc1`, the results for the IC50 in data set [1] and in data set [2] were 1.69 µM and more than 125 µM, respectively.
Turning to `CCOC(=O)c1sc(-c2ccncc2)nc1-c1ccc2ccccc2c1`, the IC50 in data set [1] and in data set [2] was more than 125 µM each time.
On to `COc1nc(-c2ccncc2)sc1C(N)=O`, for which the IC50 in data set [1] turned out to be 0.0955 µM; in data set [2] it was 5.71 µM; in data set [3], 9.93 µM. The Ratio IC50 in data set [6] was more than 100.
Regarding `NNC(=O)c1sc(-c2ccncc2)nc1-c1ccccc1`, the IC50 in data set [1] was 0.472 µM; in data set [2], more than 125 µM.
Regarding `NC(=O)c1sc(-c2ccnc(N)n2)nc1-c1ccccc1F`, the IC50 in data set [1] was 0.0178 µM; in data set [2], more than 125 µM; in data set [3] it was 1.07 µM. The microsomal CLint at 1 µM in data set [4] and in data set [5] was less than 14 µL/min/mg each time.
With `CCOC(=O)c1sc(-c2ccncc2)nc1-c1ccc(F)cc1Cl`, the IC50 in data set [1] is 1.02 µM; in data set [2] it was more than 125 µM.
For `CCOC(=O)c1sc(-c2ccncc2)nc1C`, in that order: 25.1 µM and more than 125 µM.
The corresponding values for `CCOC(=O)c1sc(-c2ccncc2)nc1-c1ccccc1` are 20.5 µM and more than 125 µM.
The corresponding values for `CCOC(=O)c1sc(-c2ccncc2)nc1Nc1ccccc1` are more than 125 µM and more than 125 µM.
Regarding `NC(=O)c1sc(-c2ccnc(N)n2)nc1-c1ccccc1C(F)(F)F`, the IC50 in data set [1] turned out to be 0.0184 µM; in data set [2] it was 34.9 µM; in data set [3] it was 2.04 µM. In addition, the microsomal CLint at 1 µM in data set [4] and in data set [5] was less than 14 µL/min/mg each time.
For the molecule `CCOC(=O)c1sc(-c2ccncc2)nc1-c1ccc(Cl)cc1Cl`, the 50% inhibitory concentration (IC50) in data set [1] is 0.973 µM; in data set [2], more than 125 µM.
The corresponding values for `CCOC(=O)c1sc(-c2ccc(OC)cc2)nc1O` are more than 125 µM and more than 125 µM.
As to `CCOC(=O)c1sc(-c2cc(N)ncn2)nc1-c1ccccc1`, the IC50 in data set [1] and in data set [2] was more than 125 µM in each case.
For `CCOC(=O)c1sc(-c2ccsc2)nc1O`, the half-inhibitory concentration (IC50) is 29.6 µM in data set [1] and more than 125 µM in data set [2].
`CCOC(=O)c1sc(-c2ccnc(CC)c2)nc1O`: the IC50 is 7.5 µM in data set [1] and more than 125 µM in data set [2].
The corresponding values for `CCOC(=O)c1sc(-c2ccncc2)nc1N` are 4.2 µM and more than 125 µM.
For `O=C(O)c1sc(-c2ccncc2)nc1-c1ccccc1`, in that order: 0.172 µM and more than 125 µM.
The corresponding values for `CCOC(=O)c1sc(-c2ccncc2)nc1NCc1ccccc1` are 38.3 µM and more than 125 µM.
`CN(C)C(=O)c1sc(-c2ccncc2)nc1O`: the IC50 in data set [1] was 24.4 µM; in data set [2] it was more than 125 µM.
The corresponding values for `CCOC(=O)c1sc(-c2ccncc2)nc1-c1cccc(Cl)c1Cl` are 0.451 µM and more than 125 µM.
The corresponding values for `c1ccc(-c2nc(-c3ccncc3)sc2-c2nnco2)cc1` are 3.87 µM and more than 125 µM.
For `CNC(=O)c1sc(-c2ccncc2)nc1O`, in that order: 8.98 µM and more than 125 µM.
For `O=C(NCc1ccccc1)c1sc(-c2ccncc2)nc1O`, the 50% inhibitory concentration (IC50) was determined as 11.6 µM in data set [1] and 52.1 µM in data set [2].
For `CCOC(=O)c1sc(-c2ccncc2)nc1N(C)C`, in that order: 0.669 µM and more than 125 µM.
On to `CCOC(=O)c1sc(-c2ccccn2)nc1O`, for which the half-maximal inhibitory concentration (IC50) in data set [1] and in data set [2] was more than 125 µM in each case.
On to `O=C1Nc2ccccc2Nc2nc(-c3ccncc3)sc21`, for which the results for the IC50 in data set [1] and in data set [2] were 0.104 µM and 1.2 µM, respectively. The Ratio IC50 in data set [7] was found to be 11.
As for `NC(=O)c1sc(-c2ccncc2)nc1-c1ccc(Cl)cc1Cl`, the IC50 turned out to be 0.0143 µM in data set [1], 0.7 µM in data set [2] and 11.5 µM in data set [3]. For the same molecule, in data set [6], the Ratio IC50 is more than 100.
`CCOC(=O)c1sc(-c2ccncc2)nc1NC`: the values for the IC50 in data set [1] and in data set [2] were 7.35 µM and more than 125 µM, respectively.
For `CCOC(=O)c1sc(C(C)(C)C)nc1O`, in that order: more than 125 µM and more than 125 µM.
For `CCOC(=O)c1sc(-c2ccncc2)nc1-c1cccnc1`, in that order: 8.29 µM and more than 125 µM.
Take `NC(=O)c1sc(-c2ccnc(N)n2)nc1-c1cc(Cl)cc(Cl)c1`: the half-maximal inhibitory concentration (IC50) was 0.0623 µM in data set [1], more than 125 µM in data set [2] and 8.5 µM in data set [3]. Further, the microsomal CLint at 1 µM was found to be 67 µL/min/mg in data set [4] and 69 µL/min/mg in data set [5].
For `Cc1ccc(-c2nc(-c3ccnc(N)n3)sc2C(N)=O)c(Cl)c1`, in that order: 0.00604 µM, 7.03 µM, 1.4 µM, less than 14 µL/min/mg and 140 µL/min/mg.
The corresponding values for `NC(=O)c1sc(-c2ccnc(N)n2)nc1-c1cc(F)ccc1F` are 0.0328 µM, 34.8 µM, 3.62 µM, less than 14 µL/min/mg and 28 µL/min/mg.
As for `c1ccc(-c2nc(-c3ccncc3)sc2-c2nn[nH]n2)cc1`, the figures for the IC50 in data set [1] and in data set [2] were 0.452 µM and more than 125 µM, respectively.
The corresponding values for `CCOC(=O)c1sc(-c2ccncc2)nc1-c1ccccc1Cl` are 0.529 µM and more than 125 µM.
For `N#Cc1sc(-c2ccncc2)nc1-c1ccccc1`, in that order: 10.3 µM and more than 125 µM.
Turning to `CCOC(=O)c1sc(-c2ccncc2)nc1-c1ccc(OC)cc1Cl`, the IC50 in data set [1] is 0.855 µM; in data set [2], more than 125 µM.
For `CCOC(=O)c1sc(-c2cccnc2)nc1O`, in that order: 32 µM and more than 125 µM.
For `CCOC(=O)c1sc(-c2ccncc2)nc1-c1ccccc1O`, in that order: 3.22 µM and more than 125 µM.
The corresponding values for `CCOC(=O)c1sc(-c2ccncc2)nc1OC` are 17.2 µM and more than 125 µM.
